Data from ChEMBL document CHEMBL1146956, “Factor VIIa inhibitors: a prodrug strategy to improve oral bioavailability” (Bioorg Med Chem Lett, 2006).
Values after ≈ are worked out from the molar mass of the structure shown.

How the values were obtained:
[1] = Solubility in phosphate buffer at pH 7.4; assay type: physicochemical
Procedure, shortened: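 Kinetic solubility was measured in phosphate buffer pH 7.4 with 5% DMSO, prepared from a 10 mM DMSO stock. Samples were vortexed, then centrifuged at 4300 RPM for 10 min to remove insoluble material. The supernatant was quantified by HPLC/UV against a calibration standard.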

[2] = Stability in rat plasma at 10 uM after 2 hrs; assay type: ADME, cell-free; settings: read-out: Stability
Procedure, shortened: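 Frozen pooled human or rat plasma (sodium heparin) was incubated with compound at 37 °C for 2 h. Prodrug disappearance was followed by LC/MS/MS. Percent remaining is the prodrug peak area at 2 h divided by the area at time 0.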

[3] = Stability in human liver microsome at 2 uM after 1 hr; assay type: ADME; settings: liver microsomes, read-out: Stability
Procedure, shortened: (§1)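 Compound was incubated at 37 °C for 1 h with cryopreserved pooled male human or rat liver microsomes. Loss of prodrug was tracked by LC/MS/MS. Percent remaining at 1 h was taken as the end-point peak area over the time-0 peak area.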

[4] = Stability in rat liver microsome at 2 uM after 1 hr; assay type: ADME; settings: liver microsomes, read-out: Stability; procedure, shortened: as §1
Homo sapiens = species: Homo sapiens; test: Stability in human plasma at 10 uM after 2 hrs
[5] = Oral absorption in Sprague-Dawley rats; assay type: ADME, organism-based; settings: rat, in vivo
Procedure, shortened: (§2)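 Plasma was acetonitrile-precipitated and analysed by LC/MS/MS for prodrug and parent, then AUC was computed. From dose-normalized AUCs, Abs = AUC_PO,PV/AUC_IV,JV and F = AUC_PO,JV/AUC_IV,JV.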

[6] = Oral bioavailability in Sprague-Dawley rats; assay type: ADME, organism-based; settings: rat, in vivo; procedure, shortened: as §2

Row | Compound | solubility [1] [µM] | remaining at 2 h, 10 µM [2] [%] | remaining at 1 h, 2 µM [3] [%] | remaining at 1 h, 2 µM [4] [%] | remaining at 2 h, 10 µM (Homo sapiens) [%] | Fa [5] [%] | bioavailability [6] [%]
1 | N/C(=N/C(=O)OCC(Cl)(Cl)Cl)c1ccc2[nH]c(-c3cccc(-c4ccccc4O)c3O)cc2c1 | < 10 | 89 | 87 | 9 | 100 | 21 | 14
2 | N=C(N)c1ccc2[nH]c(-c3cccc(-c4cc(F)ccc4O)c3O)cc2c1 | 83 (≈ 30 µg/mL) | 100 | 61 | 100 | 100 |  | < 1
3 | N=C(N)c1ccc2nc(-c3cccc(-c4cc(F)ccc4O)c3O)[nH]c2c1 |  |  |  |  |  | < 1 | < 1
4 | CC(C)OC(=O)NC(=N)c1ccc2[nH]c(-c3cccc(-c4ccccc4O)c3O)cc2c1 | < 10 | 100 |  | 49 | 100 | 53 | 23
5 | CC(=O)OC(C)OC(=O)NC(=N)c1ccc2[nH]c(-c3cccc(-c4ccccc4O)c3O)cc2c1 (stereo not drawn) | < 10 | 37 | 9 | 12 | 96 |  | 
6 | Oc1ccccc1-c1cccc(-c2nc3ccccc3[nH]2)c1O |  |  |  |  |  | 100 | 16
7 | C=CCO/N=C(/N)c1ccc2[nH]c(-c3cccc(-c4ccccc4O)c3O)cc2c1 | 24 (≈ 9.59 µg/mL) | 94 | 55 | 42 | 100 | 100 | 100
8 | N/C(=N/O)c1ccc2[nH]c(-c3cccc(-c4ccccc4O)c3O)cc2c1 | 380 (≈ 137 µg/mL) | 94 | 41 | 9 | 97 | 39 | 15

Now from value to compound:

Row | solubility [1] [µM] | remaining at 2 h, 10 µM [2] [%] | remaining at 1 h, 2 µM [3] [%] | remaining at 1 h, 2 µM [4] [%] | remaining at 2 h, 10 µM (Homo sapiens) [%] | Fa [5] [%] | bioavailability [6] [%] | Compound
9 | < 10 | 95 | 37 | 53 | 100 |  |  | CCOC(=O)NC(=N)c1ccc2[nH]c(-c3cccc(-c4ccccc4O)c3O)cc2c1
10 | < 10 | 99 | 100 | 78 | 100 | 60 | 38 | CC(C)(C)ONC(=N)c1ccc2[nH]c(-c3cccc(-c4ccccc4O)c3O)cc2c1
11 | 25 (≈ 10 µg/mL) | 100 | 63 | 69 | 100 | 54 | 10 | CC(C)ONC(=N)c1ccc2[nH]c(-c3cccc(-c4ccccc4O)c3O)cc2c1
12 | 43 (≈ 16.7 µg/mL) | 100 | 50 | 70 | 100 | 53 | 67 | CCONC(=N)c1ccc2[nH]c(-c3cccc(-c4ccccc4O)c3O)cc2c1
